Source: ChEMBL document CHEMBL1132135, “Potent, orally absorbed glucagon receptor antagonists” (Bioorg Med Chem Lett, 1999)

Assays:
Glucagon receptor [1] = molecular target: T1, Glucagon receptor (Homo sapiens, UniProt P47871); assay: biochemical; assay type: cell-based, CHO
[2] = molecular target: Glucagon receptor (Mus musculus) (UniProt Q61606); assay: Binding affinity towards glucagon receptor determined by reduction in binding of 125 I-glucagon to the murine glucagon receptor (mGLUR) expressed on CHO cells in presence of Mg+2 at 3 uM; assay type: cell-based
Chain of Glucagon receptor (Mus musculus) (Q61606 whole entry): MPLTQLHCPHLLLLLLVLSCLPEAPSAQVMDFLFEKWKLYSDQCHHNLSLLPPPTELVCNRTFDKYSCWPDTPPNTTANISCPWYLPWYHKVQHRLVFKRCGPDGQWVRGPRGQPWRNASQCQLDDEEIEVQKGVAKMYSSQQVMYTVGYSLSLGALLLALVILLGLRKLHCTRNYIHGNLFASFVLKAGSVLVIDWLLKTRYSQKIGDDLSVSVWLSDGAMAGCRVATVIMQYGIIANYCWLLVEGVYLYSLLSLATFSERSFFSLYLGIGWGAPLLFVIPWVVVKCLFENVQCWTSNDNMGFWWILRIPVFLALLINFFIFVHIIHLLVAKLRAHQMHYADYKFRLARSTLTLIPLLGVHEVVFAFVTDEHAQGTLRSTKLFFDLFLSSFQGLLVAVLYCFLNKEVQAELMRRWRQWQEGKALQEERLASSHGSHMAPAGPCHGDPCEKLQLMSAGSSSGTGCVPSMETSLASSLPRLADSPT

Glucagon receptor [3] = molecular target: T2, Glucagon receptor (Mus musculus, UniProt Q61606); assay: Binding affinity towards glucagon receptor determined by reduction in binding of [125I]glucagon to the murine glucagon receptor (GGR) expressed on CHO cells in absence of Mg+2; assay type: cell-based
T2 sequence (Q61606 whole entry): as above

[4] = Selectivity ratio between the binding value of human glucagon receptor (GGR) with Mg+2 and the value of p38 kinase
Glucagon receptor [5] = molecular target: T1, Glucagon receptor; assay: Binding affinity towards glucagon receptor determined by reduction in binding of [125I]glucagon to the human glucagon receptor (GGR) expressed on CHO cells in presence of Mg+2; assay type: cell-based
Summary of the method: (§1)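 Radioligand binding to the glucagon receptor was run with 5 mM Mg2+ added, described as a physiological concentration.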

[6] = molecular target: Mitogen-activated protein kinase 14 (Homo sapiens, UniProt Q16539); assay: Inhibitory activity against p38-alpha kinase
Chain of Mitogen-activated protein kinase 14 (Q16539 whole entry): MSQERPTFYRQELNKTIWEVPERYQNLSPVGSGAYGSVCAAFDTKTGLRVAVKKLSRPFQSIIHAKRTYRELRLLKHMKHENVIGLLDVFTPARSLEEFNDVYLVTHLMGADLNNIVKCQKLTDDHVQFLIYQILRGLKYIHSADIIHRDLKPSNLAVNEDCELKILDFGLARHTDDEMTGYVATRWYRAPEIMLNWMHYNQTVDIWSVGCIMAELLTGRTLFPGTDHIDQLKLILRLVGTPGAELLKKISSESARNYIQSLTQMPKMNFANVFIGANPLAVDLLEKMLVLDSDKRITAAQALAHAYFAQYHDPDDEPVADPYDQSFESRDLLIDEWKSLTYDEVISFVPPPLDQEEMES

Glucagon receptor [7] = molecular target: T2, Glucagon receptor; assay: (§2) Binding affinity towards glucagon receptor determined by reduction in binding of 125 I-glucagon to the murine glucagon receptor (mGLUR) expressed on CHO cells in presence of Mg+2; assay type: cell-based
Summary of the method: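 Mg2+ added at 5 mM, a physiological level, to the binding medium. IC50 reported in µM, with the number of determinations noted; where no IC50 was reached, percent inhibition is given at a single tested concentration.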

[8] = Inhibition of p38 kinase at 5 uM
[9] = Inhibition of p38 kinase at 1 uM
Glucagon receptor [10] = molecular target: T1, Glucagon receptor; assay: Binding affinity towards glucagon receptor determined by reduction in binding of 125 I-glucagon to the human glucagon receptor (hGLUR) expressed on CHO cells in absence of Mg+2 at 2 uM; assay type: cell-based
[11] = molecular target: Glucagon receptor (Mus musculus) (UniProt Q61606); assay: as §2; assay type: cell-based; conditions: concentration not given here
Summary of the method: as §1

[12] = Inhibition of p38 kinase at 10 uM
[13] = Inhibition of p38 kinase; conditions: concentration not given here
Glucagon receptor [14] = molecular target: T2, Glucagon receptor; assay: Binding affinity towards glucagon receptor determined by reduction in binding of 125 I-glucagon to the murine glucagon receptor (mGLUR) expressed on CHO cells in presence of Mg+2 at 3 uM
Glucagon receptor [15] = molecular target: T2, Glucagon receptor; assay: (§3) Binding affinity towards glucagon receptor determined by reduction in binding of 125 I-glucagon to the murine glucagon receptor (mGLUR) expressed on CHO cells in presence of Mg+2 at 1 uM; assay type: cell-based
[16] = molecular target: Glucagon receptor (Mus musculus) (UniProt Q61606); assay: as §3; assay type: cell-based
[17] = Inhibition of p38 kinase at 40 uM
[18] = Inhibition of p38 kinase at 2 uM

T1 sequence (P47871 whole entry): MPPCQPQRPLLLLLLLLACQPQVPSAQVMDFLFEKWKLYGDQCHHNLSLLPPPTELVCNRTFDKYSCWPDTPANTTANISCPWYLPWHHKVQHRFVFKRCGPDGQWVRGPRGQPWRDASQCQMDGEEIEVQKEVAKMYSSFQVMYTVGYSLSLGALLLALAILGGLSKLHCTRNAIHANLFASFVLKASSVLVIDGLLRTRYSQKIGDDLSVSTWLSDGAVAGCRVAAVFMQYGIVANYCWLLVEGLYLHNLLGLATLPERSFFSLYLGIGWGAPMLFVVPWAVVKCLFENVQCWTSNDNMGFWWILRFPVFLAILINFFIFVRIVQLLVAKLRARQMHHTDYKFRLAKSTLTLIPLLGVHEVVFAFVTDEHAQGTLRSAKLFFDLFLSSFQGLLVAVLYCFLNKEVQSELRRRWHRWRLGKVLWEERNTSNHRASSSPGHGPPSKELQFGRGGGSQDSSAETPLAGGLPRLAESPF

Row | SMILES | IC50 (Glucagon receptor [1]) | IC50 (Glucagon receptor [3]) | Ratio [4] | IC50 (Glucagon receptor [5]) | IC50 [6] | also measured
1 | C=CCOc1ccccc1-c1cc(-c2ccc(Cl)cc2)[nH]c1-c1ccncc1 | 17 nM | 270 nM | 0.05 | 260 nM | 4740 nM | inhibition [2]: 50%
2 | Fc1ccc(-c2cc(C3CCCCC3)[nH]c2-c2ccncc2)cc1 | 90 nM | > 1000 nM | 2.7 | 490 nM | 180 nM | IC50 (Glucagon receptor [7]): > 1000 nM
3 | Clc1ccc(-c2cc(-c3ccccc3Br)c(-c3ccncc3)[nH]2)cc1 | 26 nM |  | 2.3 | 2300 nM | 1000 nM | 
4 | CCCOc1cc(Br)ccc1-c1cc(-c2ccc(Cl)cc2)[nH]c1-c1ccncc1 | 4 nM | 49 nM |  | 130 nM |  | IC50 (Glucagon receptor [7]): 830 nM
5 | CCCNc1ccccc1-c1cc(-c2ccc(Cl)cc2)[nH]c1-c1ccncc1 | 20 nM | 440 nM |  | 270 nM |  | IC50 (Glucagon receptor [7]): > 3000 nM; inhibition [8]: 52%
6 | O=C(NCc1ccccc1)c1cc(-c2ccc(Cl)cc2)[nH]c1-c1ccncc1 | > 3000 nM |  |  |  |  | inhibition [9]: 0%
7 | Cc1cc(-c2ccc(F)cc2)c(-c2ccncc2)[nH]1 | > 3000 nM |  | > 9 |  | 320 nM | 
8 | N#Cc1ccc(-c2cc(-c3ccc(F)cc3)c(-c3ccncc3)[nH]2)cc1 | 140 nM | 230 nM | 102 | 4900 nM | 50 nM | inhibition [2]: 42%
9 | CCOC(=O)c1ccc(-c2cc(-c3ccc(F)cc3)c(-c3ccncc3)[nH]2)cc1 | 850 nM |  |  |  | 260 nM | 
10 | CC(C)Oc1ccccc1-c1cc(-c2ccc(Cl)cc2)[nH]c1-c1ccncc1 | 30 nM | 700 nM | 0.16 | 910 nM | 5540 nM | IC50 (Glucagon receptor [7]): > 1000 nM
11 | C[S+]([O-])c1ccc(-c2cc(-c3ccncc3)c(-c3ccc(F)cc3)[nH]2)cc1 (stereo not given) |  |  |  |  | 5.3 nM | inhibition (Glucagon receptor [10]): 31%
12 | COc1ccccc1-c1cc(-c2ccc(Cl)cc2)[nH]c1-c1ccncc1 | 70 nM | 400 nM | 0.18 | 500 nM | 2650 nM | inhibition [11]: 6%
13 | CN1CCC(c2cc(-c3ccc(F)cc3)c(-c3ccncc3)[nH]2)CC1 |  |  | > 130 |  | 20 nM | inhibition (Glucagon receptor [10]): 7%
14 | CCCOc1ccccc1-c1cc(-c2ccc(Cl)cc2)[nH]c1-c1ccncc1 | 8 nM | 30 nM | 0.05 | 140 nM | 2840 nM | IC50 (Glucagon receptor [7]): 700 nM
15 | CC(C)COc1ccccc1-c1cc(-c2ccc(Cl)cc2)[nH]c1-c1ccncc1 | 3 nM | 150 nM | 0.05 | 200 nM | 3760 nM | inhibition [11]: 17%
16 | Fc1ccc(-c2cc(-c3ccccc3)[nH]c2-c2ccncc2)cc1 | 390 nM | 2700 nM |  |  | 800 nM | 
17 | CCc1ccc(-c2cc(-c3ccc(F)cc3)c(-c3ccncc3)[nH]2)cc1 | 370 nM |  |  |  | 1360 nM | 
18 | CCCOc1ccc(Cl)cc1-c1cc(-c2ccc(Cl)cc2)[nH]c1-c1ccncc1 | 6 nM | 50 nM |  | 170 nM |  | IC50 (Glucagon receptor [7]): 1000 nM; inhibition [12]: 31%
19 | Fc1ccc(-c2cc[nH]c2-c2ccncc2)cc1 | > 3000 nM |  | > 18 | > 3000 nM | 160 nM | 
20 | CCCOc1cccc(OCCC)c1-c1cc(-c2ccc(Cl)cc2)[nH]c1-c1ccncc1 | 40 nM | 670 nM |  | 290 nM |  | IC50 (Glucagon receptor [7]): > 3000 nM; inhibition [13]: 5%
21 | O=C(O)c1ccc(-c2cc(-c3ccc(F)cc3)c(-c3ccncc3)[nH]2)cc1 | > 3000 nM |  |  |  | 90 nM | 
22 | Clc1ccc(-c2cc(-c3ccccc3)c(-c3ccncc3)[nH]2)cc1 | 60 nM |  | 1.8 | 380 nM | 210 nM | 
23 | C[S+]([O-])c1ccc(-c2cc(-c3ccc(F)cc3)c(-c3ccncc3)[nH]2)cc1 (stereo not given) | 1100 nM |  |  |  | 670 nM | 
24 | Cc1ccc(-c2cc(-c3ccc(F)cc3)c(-c3ccncc3)[nH]2)cc1 | 250 nM |  | 1.3 | 2200 nM | 1690 nM | 

Row | SMILES | IC50 (Glucagon receptor [1]) | IC50 (Glucagon receptor [3]) | Ratio [4] | IC50 (Glucagon receptor [5]) | IC50 [6] | also measured
25 | O=[N+]([O-])c1ccc(-c2cc(-c3ccc(F)cc3)c(-c3ccncc3)[nH]2)cc1 | 360 nM |  |  |  | 50 nM | 
26 | Nc1ccc(-c2cc(-c3ccc(F)cc3)c(-c3ccncc3)[nH]2)cc1 | 1400 nM |  |  |  | 190 nM | 
27 | Clc1ccc(-c2cc(-c3ccc(Cl)cc3)c(-c3ccncc3)[nH]2)cc1 | 190 nM | 220 nM | 5 | 810 nM | 160 nM | Inhibition (Glucagon receptor [14]): 42%
28 | CC(C)(C)c1ccc(-c2cc(-c3ccc(F)cc3)c(-c3ccncc3)[nH]2)cc1 | 850 nM |  |  |  | > 10000 nM | 
29 | CSc1ccc(-c2cc(-c3ccncc3)c(-c3ccc(F)cc3)[nH]2)cc1 |  |  |  |  | 44 nM | inhibition (Glucagon receptor [10]): 0%
30 | COc1cccc(-c2cc(-c3ccc(Cl)cc3)[nH]c2-c2ccncc2)c1 | 60 nM |  | 1.1 | 450 nM | 420 nM | 
31 | CSc1ccc(-c2cc(-c3ccc(F)cc3)c(-c3ccncc3)[nH]2)cc1 | 290 nM |  |  |  | 1230 nM | 
32 | Clc1ccc(-c2cc(-c3ccc(Br)cc3)c(-c3ccncc3)[nH]2)cc1 | 140 nM |  | 7.6 | 2300 nM | 300 nM | 
33 | Fc1ccc(-c2cc(-c3ccc(F)cc3)c(-c3ccncc3)[nH]2)cc1 | 90 nM | 430 nM | 1 | 350 nM | 340 nM | Inhibition (Glucagon receptor [15]): 7%
34 | CC(C)c1cc(-c2ccc(Cl)cc2)[nH]c1-c1ccncc1 | 32 nM | 60 nM |  | 110 nM | > 10000 nM | IC50 (Glucagon receptor [7]): > 3000 nM
35 | CCOC(=O)c1cc(-c2ccc(Cl)cc2)[nH]c1-c1ccncc1 | 90 nM | 500 nM |  | 400 nM | > 1000 nM | IC50 (Glucagon receptor [7]): > 3000 nM
36 | COc1ccc(-c2cc(-c3ccc(Cl)cc3)[nH]c2-c2ccncc2)cc1 | 100 nM | 240 nM | 1.4 | 1600 nM | 1150 nM | inhibition [16]: 16%
37 | O=C(OCc1ccccc1)c1cc(-c2ccc(Cl)cc2)[nH]c1-c1ccncc1 | 60 nM | 800 nM |  | 1300 nM |  | inhibition [16]: 8%; inhibition [17]: 69%
38 | Fc1ccc(-c2cc(-c3cccc(Cl)c3)[nH]c2-c2ccncc2)cc1 | 40 nM | 460 nM | 2.3 | 990 nM | 420 nM | inhibition [16]: 28%
39 | O=C(O)c1cc(-c2ccc(Cl)cc2)[nH]c1-c1ccncc1 | > 3000 nM |  |  |  | > 1000 nM | 
40 | C[S+]([O-])c1ccc(-c2nc(-c3ccc(F)cc3)c(-c3ccncc3)[nH]2)cc1 (stereo not given) [SB-203580] |  |  |  |  |  | inhibition (Glucagon receptor [10]): 18%; IC50 [18]: 37 nM
41 | Fc1ccc(-c2cc(-c3ccc(Cl)cc3Cl)[nH]c2-c2ccncc2)cc1 | 40 nM | 340 nM | 2.2 | 950 nM | 420 nM | inhibition [16]: 13%
42 | CCOc1ccccc1-c1cc(-c2ccc(Cl)cc2)[nH]c1-c1ccncc1 | 40 nM | 340 nM | 0.03 | 500 nM | 14200 nM | inhibition [11]: 22%
43 | Fc1ccc(-c2cc(-c3ccc(Cl)cc3)[nH]c2-c2ccncc2)cc1 | 80 nM | 200 nM | 0.57 | 800 nM | 1400 nM | inhibition [16]: 43%
44 | CCCCCCOc1ccccc1-c1cc(-c2ccc(Cl)cc2)[nH]c1-c1ccncc1 | 40 nM | 340 nM | 0.18 | 500 nM | 2680 nM | inhibition [16]: 22%
45 | COc1ccc(-c2cc(-c3ccc(F)cc3)c(-c3ccncc3)[nH]2)cc1 | 590 nM |  |  |  | 2800 nM | 
46 | CCCCOc1ccccc1-c1cc(-c2ccc(Cl)cc2)[nH]c1-c1ccncc1 | 10 nM | 80 nM |  | 180 nM |  | IC50 (Glucagon receptor [7]): 1200 nM; inhibition [9]: 16%
47 | Clc1ccc(-c2cc(C3CCCCC3)c(-c3ccncc3)[nH]2)cc1 | 100 nM | 60 nM |  | > 3000 nM | > 10000 nM | IC50 (Glucagon receptor [7]): > 3000 nM
48 | Clc1ccc(-c2ccc(-c3ccncc3)[nH]2)cc1 | 140 nM | 700 nM |  | > 3000 nM | > 10000 nM | IC50 (Glucagon receptor [7]): > 3000 nM
